# Data as given in ChEMBL document CHEMBL4270565, “Design, synthesis and antimicrobial evaluation of propylene-tethered ciprofloxacin-isatin hybrids” (Eur J Med Chem, 2018).
# Legend:
# [1] = test system: Staphylococcus epidermidis; experiment: Antibacterial activity against methicillin-sensitive Staphylococcus epidermidis ATCC 12228 after 18 to 24 hrs by two-fold serial dilution method; assay type: functional
# Summary of the method: (§1)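 Agar two-fold dilution MIC. Compounds were dissolved in 0.1 N NaOH and water, then serially diluted in melted Mueller-Hinton agar, with top concentrations starting at 128. Plates were inoculated at about 10 cfu and incubated at 35 °C for 18–24 h. MIC was taken as the lowest concentration giving 90% inhibition of growth.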
# [2] = test system: Staphylococcus epidermidis; experiment: Antibacterial activity against methicillin-resistant Staphylococcus epidermidis 13-3 after 18 to 24 hrs by two-fold serial dilution method; assay type: functional
# Summary of the method: (§2)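 Agar two-fold serial dilution in Mueller-Hinton agar. Strains came from the Chinese Center for Disease Control and Prevention. Compounds were dissolved in 0.1 N NaOH and water, then diluted in melted agar to final levels stepping down from 128. Plates were inoculated with bacterial cfu and incubated at 35 C for 18–24 h. MIC is the lowest concentration giving 90% growth inhibition.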
# Staphylococcus aureus [3] = experiment: Antibacterial activity against methicillin-sensitive Staphylococcus aureus ATCC 29213 after 18 to 24 hrs by two-fold serial dilution method; assay type: functional; summary of the method: as §2
# Staphylococcus aureus [4] = experiment: Antibacterial activity against methicillin-resistant Staphylococcus aureus ATCC 33591 after 18 to 24 hrs by two-fold serial dilution method; assay type: functional; summary of the method: as §2
# Enterococcus faecalis [5] = experiment: Antibacterial activity against Enterococcus faecalis ATCC 29212 after 18 to 24 hrs by two-fold serial dilution method; assay type: functional; summary of the method: as §1
# Enterococcus faecalis [6] = experiment: Antibacterial activity against Enterococcus faecalis ATCC 51299 after 18 to 24 hrs by two-fold serial dilution method; assay type: functional; summary of the method: as §1
# Enterococcus faecium [7] = experiment: Antibacterial activity against Enterococcus faecium ATCC 700221 after 18 to 24 hrs by two-fold serial dilution method; assay type: functional; summary of the method: as §1
# Enterococcus faecium [8] = experiment: Antibacterial activity against Enterococcus faecium 13-7 after 18 to 24 hrs by two-fold serial dilution method; assay type: functional; summary of the method: as §1
# Escherichia coli [9] = experiment: Antibacterial activity against extended-spectrum beta-lactamase deficient Escherichia coli ATCC 25922 after 18 to 24 hrs by two-fold serial dilution method; assay type: functional; summary of the method: as §1
# Escherichia coli [10] = experiment: Antibacterial activity against extended-spectrum beta-lactamase harboring Escherichia coli ATCC 35218 after 18 to 24 hrs by two-fold serial dilution method; assay type: functional; summary of the method: as §2
# Klebsiella pneumoniae [11] = experiment: Antibacterial activity against extended-spectrum beta-lactamase harboring Klebsiella pneumoniae ATCC 700603 after 18 to 24 hrs by two-fold serial dilution method; assay type: functional; summary of the method: as §2
# Klebsiella pneumoniae [12] = experiment: Antibacterial activity against extended-spectrum beta-lactamase deficient Klebsiella pneumoniae 15-2 after 18 to 24 hrs by two-fold serial dilution method; assay type: functional; summary of the method: as §1
# Pseudomonas aeruginosa = experiment: Antibacterial activity against Pseudomonas aeruginosa ATCC 27853 after 18 to 24 hrs by two-fold serial dilution method; assay type: functional; summary of the method: as §1
# [13] = test system: Acinetobacter calcoaceticus; experiment: Antibacterial activity against Acinetobacter calcoaceticus ATCC 19606 after 18 to 24 hrs by two-fold serial dilution method; assay type: functional; summary of the method: as §1
# Enterobacter cloacae = experiment: Antibacterial activity against Enterobacter cloacae ATCC 43560 after 18 to 24 hrs by two-fold serial dilution method; assay type: functional
# Klebsiella aerogenes = experiment: Antibacterial activity against Enterobacter aerogenes ATCC 13048 after 18 to 24 hrs by two-fold serial dilution method; assay type: functional; summary of the method: as §1
# Serratia marcescens = experiment: Antibacterial activity against Serratia marcescens ATCC 21074 after 18 to 24 hrs by two-fold serial dilution method; assay type: functional; summary of the method: as §1
# Morganella morganii = experiment: Antibacterial activity against Morganella morganii ATCC 25830 after 18 to 24 hrs by two-fold serial dilution method; assay type: functional; summary of the method: as §1
# Providencia rettgeri = experiment: Antibacterial activity against Providencia rettgeri ATCC 31052 after 18 to 24 hrs by two-fold serial dilution method; assay type: functional; summary of the method: as §1
# Proteus vulgaris = experiment: Antibacterial activity against Proteus vulgaris ATCC 29905 after 18 to 24 hrs by two-fold serial dilution method; assay type: functional; summary of the method: as §1
# Proteus mirabilis = experiment: Antibacterial activity against Proteus mirabilis 13-1 after 18 to 24 hrs by two-fold serial dilution method; assay type: functional; summary of the method: as §1
# [14] = test system: Stenotrophomonas maltophilia; experiment: Antibacterial activity against Stenotrophomonas maltophilia ATCC 13636 after 18 to 24 hrs by two-fold serial dilution method; assay type: functional; summary of the method: as §1
# Citrobacter freundii = experiment: Antibacterial activity against extended-spectrum beta-lactamase harboring Citrobacter freundii ATCC 43864 after 18 to 24 hrs by two-fold serial dilution method; assay type: functional; summary of the method: as §2
# [15] = test system: Mycobacterium tuberculosis; experiment: Antimycobacterial activity against Mycobacterium tuberculosis H37Rv after 7 days; assay type: functional; details: 168 h
# Summary of the method: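 Rapid direct susceptibility test in 48-well plates. Two-fold dilutions of compound from DMSO stocks were mixed with an equal volume of bacterial suspension. Medium-only wells served as growth controls and water-only wells as no-growth controls. Plates were sealed and held at 37 C in a humid box, and controls were checked at 3 days. MIC (90% growth inhibition) was read visually by high-magnification observation of the cells and re-read at 7 days.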
# [16] = Cytotoxicity against African green monkey Vero cells assessed as reduction in cell viability after 72 hrs by MTT assay; assay type: cell-based; details: chlorocebus sabaeus
# Summary of the method: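 VERO cells were kept in MEM with Earle's salts and 10% FBS at 37 °C, 5% CO2. They were seeded in 96-well plates and allowed to recover for 24 h. Cells were then exposed to compounds in DMSO over a series from 1000 down to 4 for 72 h. Viability was read by MTT, and CC50 was calculated by Bliss analysis.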
# Staphylococcus aureus [17] = experiment: Potency index, ratio of ciprofloxacin MIC90 to compound MIC90 for methicillin-sensitive Staphylococcus aureus ATCC 29213; assay type: functional
# [18] = test system: Staphylococcus epidermidis; experiment: Potency index, ratio of ciprofloxacin MIC90 to compound MIC90 for methicillin-sensitive Staphylococcus epidermidis ATCC 12228; assay type: functional
# Enterococcus faecalis [19] = experiment: Potency index, ratio of ciprofloxacin MIC90 to compound MIC90 for Enterococcus faecalis ATCC 29212; assay type: functional
# Enterococcus faecalis [20] = experiment: Potency index, ratio of ciprofloxacin MIC90 to compound MIC90 for Enterococcus faecalis ATCC 51299; assay type: functional
# Staphylococcus aureus [21] = experiment: Potency index, ratio of levofloxacin MIC90 to compound MIC90 for methicillin-sensitive Staphylococcus aureus ATCC 29213; assay type: functional
# [22] = test system: Staphylococcus epidermidis; experiment: Potency index, ratio of levofloxacin MIC90 to compound MIC90 for methicillin-sensitive Staphylococcus epidermidis ATCC 12228; assay type: functional
# Enterococcus faecalis [23] = experiment: Potency index, ratio of levofloxacin MIC90 to compound MIC90 for Enterococcus faecalis ATCC 29212; assay type: functional
# Enterococcus faecalis [24] = experiment: Potency index, ratio of levofloxacin MIC90 to compound MIC90 for Enterococcus faecalis ATCC 51299; assay type: functional
# [25] = Cmax in ICR mouse at 50 mg/kg, po administered as single dose by HPLC analysis; assay type: ADME, organism-based; design: dose 50 mg/kg, route oral; details: in vivo
# Summary of the method: (§3)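 Mice (3 per group), fasted overnight, given a single oral dose of 50 mg/kg as a suspension in 0.5% CMC. Jugular vein blood taken at 0.25, 0.5, 1, 2, 4, 6, 8 and 24 h. Serum proteins precipitated with acetonitrile and centrifuged; the dried supernatant was redissolved in acetonitrile for HPLC. PK parameters were derived directly from the concentration–time data.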
# [26] = Tmax in ICR mouse at 50 mg/kg, po administered as single dose by HPLC analysis; assay type: ADME, organism-based; details: in vivo; summary of the method: as §3
# [27] = AUC (0 to infinity) in ICR mouse at 50 mg/kg, po administered as single dose by HPLC analysis; assay type: ADME, organism-based; design: dose 50 mg/kg, route oral, time infinity; details: in vivo; summary of the method: as §3
# [28] = Elimination half life in ICR mouse at 50 mg/kg, po administered as single dose by HPLC analysis; assay type: ADME, organism-based; details: in vivo, read-out: beta t1/2 (converted)
# [29] = Half life in mouse microsomes; assay type: ADME, Microsome
SMILES,MIC90 [1],MIC90 [2],MIC90 (Staphylococcus aureus [3]),MIC90 (Staphylococcus aureus [4]),MIC90 (Enterococcus faecalis [5]),MIC90 (Enterococcus faecalis [6]),MIC90 (Enterococcus faecium [7]),MIC90 (Enterococcus faecium [8]),MIC90 (Escherichia coli [9]),MIC90 (Escherichia coli [10]),MIC90 (Klebsiella pneumoniae [11]),MIC90 (Klebsiella pneumoniae [12]),MIC90 (Pseudomonas aeruginosa),MIC90 [13],MIC90 (Enterobacter cloacae),MIC90 (Klebsiella aerogenes),MIC90 (Serratia marcescens),MIC90 (Morganella morganii),MIC90 (Providencia rettgeri),MIC90 (Proteus vulgaris),also measured
CCO/N=C1\C(=O)N(CCCN2CCN(c3cc4c(cc3F)c(=O)c(C(=O)OCCCN3C(=O)/C(=N/OCC)c5ccccc53)cn4C3CC3)CC2)c2ccccc21,64 µg/mL,128 µg/mL,128 µg/mL,> 128 µg/mL,64 µg/mL,> 128 µg/mL,> 128 µg/mL,> 128 µg/mL,8 µg/mL,32 µg/mL,64 µg/mL,64 µg/mL,64 µg/mL,> 128 µg/mL,64 µg/mL,64 µg/mL,> 128 µg/mL,64 µg/mL,128 µg/mL,128 µg/mL,MIC90 (Proteus mirabilis): 64 µg/mL; MIC90 [14]: > 128 µg/mL; MIC90 (Citrobacter freundii): 128 µg/mL; MIC90 [15]: 25 µg/mL; CC50 at 72 h [16]: 32 µg/mL
CO/N=C1\C(=O)N(CCCN2CCN(c3cc4c(cc3F)c(=O)c(C(=O)O)cn4C3CC3)CC2)c2ccc(C)cc21,0.06 µg/mL,1 µg/mL,0.06 µg/mL,0.06 µg/mL,0.5 µg/mL,0.5 µg/mL,2 µg/mL,8 µg/mL,≤ 0.03 µg/mL,≤ 0.03 µg/mL,0.25 µg/mL,≤ 0.03 µg/mL,0.5 µg/mL,0.25 µg/mL,≤ 0.03 µg/mL,≤ 0.03 µg/mL,0.06 µg/mL,≤ 0.03 µg/mL,≤ 0.03 µg/mL,≤ 0.03 µg/mL,MIC90 (Proteus mirabilis): ≤ 0.03 µg/mL; MIC90 [14]: ≤ 0.03 µg/mL; MIC90 (Citrobacter freundii): ≤ 0.03 µg/mL; Ratio (Staphylococcus aureus [17]): 2 - 64; Ratio [18]: 2 - 64; Ratio (Enterococcus faecalis [19]): 2 - 64; Ratio (Enterococcus faecalis [20]): 2 - 64; Ratio (Staphylococcus aureus [21]): 2 - 64; Ratio [22]: 2 - 64; Ratio (Enterococcus faecalis [23]): 2 - 64; Ratio (Enterococcus faecalis [24]): 2 - 64; MIC90 [15]: 0.78 µg/mL; CC50 at 72 h [16]: 256 µg/mL; Cmax [25]: 832 ng/mL; Tmax [26]: 1.2 h; AUC(0-inf) [27]: 2860 ng·h/mL; half-life [28]: 3.3 h; half-life [29]: 0.283 h
